From ChEMBL document CHEMBL1671864, “First assessment in humans of the safety, tolerability, pharmacokinetics, and ex vivo pharmacodynamic antimalarial activity of the new artemisinin derivative artemisone” (Antimicrob Agents Chemother, 2008) come the findings set out here.

SMILES strings stand for the structures. Converted amounts (≈) assume the structure as drawn.

The Cmax is the highest concentration seen after dosing. The AUC is the area under the concentration-time curve, a measure of exposure. In general, Tmax refers to the time at which the peak concentration occurs. Usually IC50 stands for the midpoint of a concentration-inhibition curve.

Data set [1] deals with Plasma. The data set can be described thus: Cmax in healthy human plasma assessed as metabolite BAY 78-1787 Cmax at 80 mg, po administered as four 20 mg immediate release tablets daily for 3 days during 10 hrs overnight fasting state measured after 1 day. In kind it is ADME, organism-based. Set-up: dose 80 mg, route oral. The conditions noted are these: in vivo. Put shortly: (§1)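 Healthy Caucasian male volunteers took 40 mg (two 20-mg IR tablets) or 80 mg (four tablets) orally once daily for 3 days, with 240 ml water after a 10-h fast. Plasma was sampled predose to 14 h after the first and last doses. M1/M2/M3 were quantified by LC/MS-MS MRM against a D4-labelled internal standard. Cmax was read from observed data and AUC by log-linear trapezoidal rule, noncompartmental, geometric means.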

Data set [2] deals with Plasma. The data set can be described thus: Half life in healthy human plasma assessed as metabolite BAY 78-1787 Half life at 40 mg, po administered as two 20 mg immediate release tablets daily for 3 days during 10 hrs overnight fasting state measured after 1 day. The format is ADME, organism-based. The conditions noted are these: in vivo, 24 h. An outline of the steps: (§2)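 Healthy Caucasian males took tablets once daily for 3 days with 240 ml water after a 10-h fast. Heparinised blood was drawn predose and at 0.25–14 h after the first and last doses. Plasma parent drug and metabolites M1–M3 were measured by LC/MS-MS (MRM, deuterated internal standard). Noncompartmental analysis gave Cmax observed, t1/2 = 0.693/kel and MRT = AUMC/AUC. Values are geometric means.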

The subject of data set [3] is Plasma. The data set can be described thus: AUC in healthy human plasma assessed as metabolite BAY 78-1787 AUC at 80 mg, po administered as four 20 mg immediate release tablets daily for 3 days during 10 hrs overnight fasting state measured after 1 day. In kind it is ADME, organism-based. Set-up: dose 80 mg, time < 10 hr, route oral. The conditions noted are these: in vivo. An outline of the steps:
as §1

In data set [4] the test system is Plasma. Briefly: Tmax in healthy human plasma assessed as metabolite BAY 78-1787 Tmax at 40 mg, po administered as two 20 mg immediate release tablets daily for 3 days during 10 hrs overnight fasting state measured after 3 day. The format is ADME, organism-based. To be noted: in vivo, 72 h. An outline of the steps:
(§3)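 Healthy Caucasian men (8 active, 4 placebo per dose) dosed with tablets daily for 3 days after 10-h fast. Lithium-heparin plasma sampled predose and 0.25–14 h after day-1 and day-3 doses, stored frozen. Parent and M1–M3 quantified by LC/MS-MS in positive-ion MRM. Tmax taken directly from observed individual data.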

The test system of data set [5] is Plasma. Briefly: Tmax in healthy human plasma assessed as metabolite BAY 78-1787 Tmax at 80 mg, po administered as four 20 mg immediate release tablets daily for 3 days during 10 hrs overnight fasting state measured after 1 day. The format is ADME, organism-based. To be noted: in vivo, 24 h. An outline of the steps: as §3
The test system of data set [6] is Plasma. The data set can be described thus: AUC in healthy human plasma assessed as metabolite BAY 78-1787 AUC at 40 mg, po administered as two 20 mg immediate release tablets daily for 3 days during 10 hrs overnight fasting state measured after 3 day. Set-up: time < 10 hr, dose 40 mg, route oral. To be noted: in vivo. The format is ADME, organism-based. An outline of the steps:
as §1

The test system of a further data set is Plasmodium falciparum. Briefly: Antimalarial activity against Plasmodium falciparum K1 in human plasma assessed as inhibition of hypoxanthine uptake by intraerythrocytic malaria parasites by hypoxanthine incorporation assay. In kind it is functional, organism-based. An outline of the steps:
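K1 or TM90-C2A parasites were sorbitol-synchronized and cultured in RPMI 1640. Drug was diluted in drug-free human serum (0.04–40 ng/ml) or subject plasma was diluted twofold (8–8,192). Parasites were added at 2% hematocrit, 1% parasitemia (>95% rings), and [3H]hypoxanthine uptake was measured over 48 h. IC50 or ID50 came from concentration or dilution-response curves. Equivalent concentration = ID50 × IC50.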

In data set [7] the test system is Plasma. The data set can be described thus: Cmax in healthy human plasma assessed as metabolite BAY 78-1787 Cmax at 80 mg, po administered as single ascending doses during 10 hrs overnight fasting state. The format is ADME, organism-based. Set-up: dose 80 mg, route oral. The conditions noted are these: in vivo. Put shortly: (§4)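 Healthy Caucasian male volunteers, single oral dose of 80 mg as four 20-mg immediate-release tablets, taken with 240 ml water after a 10-h overnight fast. Lithium-heparin venous blood was drawn predose and at 0.25–14 h, and plasma was stored frozen. Metabolites M1/M2/M3 were measured by LC/MS-MS (positive-ion MRM, deuterated internal standard). Noncompartmental analysis, AUC by log-linear trapezoidal rule extrapolated to infinity (Clast/kel), geometric means.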

Data set [8] deals with Plasma. Briefly: AUC in healthy human plasma assessed as metabolite BAY 78-1787 AUC at 40 mg, po administered as two 20 mg immediate release tablets daily for 3 days during 10 hrs overnight fasting state measured after 1 day. The format is ADME, organism-based. Set-up: dose 40 mg, time < 10 hr, route oral. To be noted: in vivo. Put shortly: as §1
Data set [9] deals with Plasma. Briefly: Ratio of AUC (0 to infinity) for metabolite BAY 78-1787 to AUC (0 to infinity) for compound in healthy human plasma at 80 mg, po administered as single dose for 3 days measured after 1 day. To be noted: in vivo, 24 h. The format is ADME, organism-based. Put shortly: (§5)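 Healthy Caucasian men (8 active, 4 placebo per dose) dosed with tablets daily for 3 days after 10-h fast. Plasma sampled 0.25–14 h after first and last doses. Parent and metabolites M1–M3 measured by LC/MS-MS (200 µl plasma). Metabolic ratio is metabolite AUC0-∞ divided by parent AUC0-∞ (log-linear trapezoidal, extrapolated by last concentration/kel). First vs third dose compared by paired t test.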

In data set [10] the test system is Plasma. The data set can be described thus: Half life in healthy human plasma assessed as metabolite BAY 78-1787 Half life at 80 mg, po administered as four 20 mg immediate release tablets daily for 3 days during 10 hrs overnight fasting state measured after 1 day. To be noted: in vivo, 24 h. The format is ADME, organism-based. Put shortly:
as §2

In data set [11] the test system is Plasma. The data set can be described thus: Ratio of AUC (0 to infinity) for metabolite BAY 78-1787 to AUC (0 to infinity) for compound in healthy human plasma at 80 mg, po administered as single dose for 3 days measured after 3 days. The format is ADME, organism-based. The conditions noted are these: in vivo, 72 h. Put shortly: as §5
The test system of data set [12] is Plasma. The data set can be described thus: Tmax in healthy human plasma assessed as metabolite BAY 78-1787 Tmax at 80 mg, po administered as four 20 mg immediate release tablets daily for 3 days during 10 hrs overnight fasting state measured after 3 day. In kind it is ADME, organism-based. The conditions noted are these: in vivo, 72 h. An outline of the steps: as §3

The subject of data set [13] is Plasma. The data set can be described thus: Cmax in healthy human plasma assessed as metabolite BAY 78-1787 Cmax at 80 mg, po administered as four 20 mg immediate release tablets daily for 3 days during 10 hrs overnight fasting state measured after 3 day. In kind it is ADME, organism-based. To be noted: in vivo, 72 h. Set-up: dose 80 mg, route oral. Put shortly:
as §1

Data set [14] has as its system Plasma. Briefly: AUC in healthy human plasma assessed as metabolite BAY 78-1787 AUC at 80 mg, po administered as four 20 mg immediate release tablets daily for 3 days during 10 hrs overnight fasting state measured after 3 day. The format is ADME, organism-based. Set-up: dose 80 mg, time < 10 hr, route oral. The conditions noted are these: in vivo. An outline of the steps: as §1

Data set [15] deals with Plasma. The data set can be described thus: AUC (0 to infinity) in healthy human plasma assessed as metabolite BAY 78-1787 AUC (0 to infinity) at 80 mg, po administered as single ascending doses during 10 hrs overnight fasting state. In kind it is ADME, organism-based. Set-up: dose 80 mg, time infinity, route oral. To be noted: in vivo. Put shortly:
as §4

For data set [16], the system named is Plasma. The data set can be described thus: Half life in healthy human plasma assessed as metabolite BAY 78-1787 Half life at 80 mg, po administered as four 20 mg immediate release tablets daily for 3 days during 10 hrs overnight fasting state measured after 3 day. In kind it is ADME, organism-based. The conditions noted are these: in vivo, 72 h. An outline of the steps: as §2

The subject of data set [17] is Plasma. Briefly: Tmax in healthy human plasma assessed as metabolite BAY 78-1787 Tmax at 40 mg, po administered as two 20 mg immediate release tablets daily for 3 days during 10 hrs overnight fasting state measured after 1 day. The format is ADME, organism-based. To be noted: in vivo, 24 h. Put shortly:
as §3

Data set [18] relates to Plasma. The data set can be described thus: Ratio of AUC (0 to infinity) for metabolite BAY 78-1787 to AUC (0 to infinity) for compound in healthy human plasma at 40 mg, po administered as single dose for 3 days measured after 3 days. In kind it is ADME, organism-based. The conditions noted are these: in vivo, 72 h. An outline of the steps:
as §5

Data set [19] has as its system Plasma. Briefly: Half life in healthy human plasma assessed as metabolite BAY 78-1787 Half life at 40 mg, po administered as two 20 mg immediate release tablets daily for 3 days during 10 hrs overnight fasting state measured after 3 day. The format is ADME, organism-based. To be noted: in vivo, 72 h. Put shortly:
as §2

The test system of data set [20] is Plasma. The data set can be described thus: Cmax in healthy human plasma assessed as metabolite BAY 78-1787 Cmax at 40 mg, po administered as two 20 mg immediate release tablets daily for 3 days during 10 hrs overnight fasting state measured after 1 day. In kind it is ADME, organism-based. Set-up: dose 40 mg, route oral. To be noted: in vivo, 24 h. An outline of the steps:
as §1

Data set [21] concerns Plasma. Briefly: Half-life in healthy human plasma assessed as metabolite BAY 78-1787 half-life at 80 mg, po administered as single ascending doses during 10 hrs overnight fasting state. The format is ADME, organism-based. The conditions noted are these: in vivo. Put shortly:
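Healthy Caucasian male volunteers, single oral dose with 240 ml water after a 10-h overnight fast. Heparinised venous blood was drawn predose and at 0.25–14 h. Plasma was stored frozen. Parent drug and metabolites M1–M3 were measured by LC/MS-MS (MRM, deuterated internal standard). Noncompartmental analysis gave Cmax observed, t1/2 = 0.693/kel (terminal regression) and MRT = AUMC/AUC. Values are geometric means.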

Data set [22] relates to Plasma. The data set can be described thus: Ratio of AUC (0 to infinity) for metabolite BAY 78-1787 to AUC (0 to infinity) for compound in healthy human plasma at 40 mg, po administered as single dose for 3 days measured after 1 day. The format is ADME, organism-based. To be noted: in vivo, 24 h. An outline of the steps:
as §5

Data set [23] deals with Plasma. Briefly: Cmax in healthy human plasma assessed as metabolite BAY 78-1787 Cmax at 40 mg, po administered as two 20 mg immediate release tablets daily for 3 days during 10 hrs overnight fasting state measured after 3 day. The format is ADME, organism-based. Set-up: dose 40 mg, route oral. The conditions noted are these: in vivo, 72 h. An outline of the steps: as §1

Turning to `C[C@H]1[C@H](N2C=CS(=O)(=O)CC2)O[C@@H]2O[C@]3(C)CC[C@H]4[C@H](C)CC[C@@H]1[C@@]24OO3`, the peak concentration (Cmax) in the data set with Plasma [1] came out at 112.6 ng/mL; with Plasma [7], 121.1 ng/mL; with Plasma [13], 85.3 ng/mL; in the data set with Plasma [20] it was 51.7 ng/mL; with Plasma [23], 47.8 ng/mL. In addition, the t1/2 with Plasma [2] stood at 1.9 h; with Plasma [10] it was 2.13 h; with Plasma [16] it was 1.63 h; with Plasma [19], 1.54 h; in the data set with Plasma [21], 2.78 h. The AUC in the data set on Plasma [3] came to 296 ng·h/mL; with Plasma [6], 112.3 ng·h/mL; in the data set on Plasma [8], 112.6 ng·h/mL; in the data set with Plasma [14], 255.2 ng·h/mL; in the data set with Plasma [15], 315.4 ng·h/mL. In addition, the Tmax with Plasma [4] was determined as 1.75 h; with Plasma [5] it was 2 h; with Plasma [12], 1.5 h; with Plasma [17], 1.75 h. Further, the IC50 with Plasmodium falciparum was 1.7 ng/mL (≈ 4.26 nM). For the same compound, the Ratio with Plasma [9] amounted to 0.89; in the data set on Plasma [11], 0.79; in the data set with Plasma [18], 0.62; with Plasma [22] it was 0.63.
